Screening data from PubChem.
SR-BI DiI inh – blocks mouse SR-BI lipid uptake from DiI-HDL | Q61009 | ldlA[mSR-BI] CHO cells, DiI-HDL uptake fluorescence, 3 h | inhibition, % at 12.5 µM | actives 0.96% (n = 320,000);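 active = mean replicate inhibition of at least 70% and a set share of replicates each scoring 70 or more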
Target sequence (Q61009 whole entry, looked up): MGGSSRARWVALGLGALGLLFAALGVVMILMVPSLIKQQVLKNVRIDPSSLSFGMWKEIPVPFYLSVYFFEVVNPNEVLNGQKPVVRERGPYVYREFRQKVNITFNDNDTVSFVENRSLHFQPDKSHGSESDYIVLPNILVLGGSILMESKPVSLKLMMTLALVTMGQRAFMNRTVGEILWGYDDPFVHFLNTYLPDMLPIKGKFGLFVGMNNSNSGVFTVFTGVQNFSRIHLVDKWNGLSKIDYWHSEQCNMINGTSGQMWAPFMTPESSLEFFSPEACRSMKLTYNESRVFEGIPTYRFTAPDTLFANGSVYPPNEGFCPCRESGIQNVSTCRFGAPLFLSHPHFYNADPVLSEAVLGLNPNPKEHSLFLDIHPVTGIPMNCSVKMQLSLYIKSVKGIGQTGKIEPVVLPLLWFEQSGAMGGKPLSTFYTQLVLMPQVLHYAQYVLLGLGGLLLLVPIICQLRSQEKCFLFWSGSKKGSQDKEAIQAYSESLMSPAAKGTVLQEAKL
SR-BI DiI-HDL act – enhances SR-BI lipid uptake from DiI-HDL. CHO ldlA[mSR-BI] cells, DiI-HDL uptake fluorescence, 3 h; 100 = double the neutral-control signal. activation, % at 12.5 µM. actives 0.096% (n = 320,000). AID 504775;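 active = mean replicate activation of at least 60% and every replicate at or above 60%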
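Test system: SR-BI-overexpressing, LDLR-lacking CHO cells; Also added: labelled HDL, 10 µg/mL; Measured by: bottom-read cell fluorescence after medium removal, ex 550/em 595 nm; Timing: 3 h uptake period with compound, 37 °C; Buffer or medium: F12, 0.5% BSA, 25 mM HEPES; Doses: single compound concentration, delivered by pin transfer.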
dFosB activator – activators of mouse delta FosB homodimer. P13346. purified delta FosB, TAMRA-CDK5 oligo fluorescence polarization; percent of positive-control signal above neutral wells. activation, % at 25 µM. actives 0.99% (n = 340,000). AID 493131;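 active = mean activation above about 17%, with every replicate also reaching it, limit read from the data, passing the limit was not always enough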
CDK5 p35 inh – blocks human CDK5/p35 kinase activity; inhibition, % at 10 µM; Recombinant CDK5/p35, ADP-Glo luminescence, 60 min; actives 0.01% (n = 330,000); Q00535+Q15078;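 active = highest replicate inhibition of at least 50% and at least 75% of replicates reaching 50%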
Numbers stand for hits; - = inactive; ? = inconclusive; . = no result shown. Shown are actives, neighbours in structure and some others; about 2% of the full set was active somewhere.

SMILES	SR-BI DiI inh	SR-BI DiI-HDL act	dFosB activator	CDK5 p35 inh
NC(=S)NN=C1CCCCC12CCCC2	75	-	-	-
CCC(C)NC(=O)c1cc2c(=O)n3cccc(C)c3nc2s1 (stereo not drawn)	-	-	-	-
COCCCNC(=O)c1cc2cc(Br)ccc2oc1=O	-	-	-	-
COc1ccccc1NS(=O)(=O)c1ccc(N/N=C/c2c(C)nn(-c3ccccc3)c2N2CCCC2)c([N+](=O)[O-])c1	90	-	-	-
Fc1cccc(-c2cc3nc4c(c(N5CCOCC5)n3n2)CCCC4)c1	72	-	-	-
Cc1ccc(C(=O)NNC(=S)NC(=O)c2ccccc2)cc1	-	-	-	-
O=C(NNC(=S)NC(=O)c1ccccc1[N+](=O)[O-])c1ccccc1[N+](=O)[O-]	-	-	-	-
Cc1ccccc1NC(=O)Cn1cnc2c(oc3ccccc32)c1=O	-	-	-	-
CC(=O)c1c(C)[nH]c(C(=O)OCC(=O)Nc2cc(C(F)(F)F)ccc2N2CCOCC2)c1C	72.2	-	-	-
CC(C)(C)NC(=O)Cn1c(-c2nonc2N)nc2ccccc21	-	-	-	-
CSC1=N/C(=C\c2ccccc2Cl)C(=O)N1N(C)C	-	-	-	-
COc1ccc(-c2nnc(SCC(=O)NC3CCCCC3)n2N)cc1	-	-	-	-
CN(C)c1ccc(/C=N/NC(=O)c2cc(-c3ccc4c(c3)OCO4)n[nH]2)cc1	-	-	-	-
O=C(NC(=S)NNC(=O)c1ccccc1O)c1ccc(F)cc1	125	-	-	-
Cc1noc(/C=C/c2ccco2)c1S(=O)(=O)N1CCC(C(=O)NC(C)c2ccccc2)CC1 (stereo not drawn)	81	-	-	-
CC(=O)Nc1ccc(S(=O)(=O)Oc2cccc(/C=C3\SC(N)=NC3=O)c2)cc1	-	-	32.9	-
O=C(COC(=O)c1cccc(F)c1)Nc1ccc(Cl)cn1	-	-	-	-
COc1cc(NC(=O)COc2cccc3c2OC(C)(C)C3)cc(OC)c1OC	88.0	-	-	-
COc1cc2c(cc1NC(=S)Nc1cccc3ccccc13)oc1ccccc12	76.8	-	-	-
NC(=S)NN=C1CCC2(CCCCC2)CC1	85	-	-	-
COc1ccc(/C=C2\SC(=S)N(CC(=O)NC3CCS(=O)(=O)C3)C2=O)cc1 (stereo not drawn)	-	-	47.3	-
Cc1ccc(-n2nc(C)cc2Nc2ncc(Cl)cc2Cl)cc1	81.5	-	-	-
CCOc1ccc(NC(=O)CN(C)C(=O)c2cccnc2Sc2ccccc2Cl)cc1OCC	-	-	-	-
CCNc1nc(ON=C(C)C)nc(N(C)C)n1	-	64	-	-
CCOc1cccc(/C=N/NC(=S)Nc2ccccc2[N+](=O)[O-])c1O	128	-	-	-
SMILES	SR-BI DiI inh	SR-BI DiI-HDL act	dFosB activator	CDK5 p35 inh
COc1ccc(CCN(C)CC(O)COc2ccc(C(C)=O)cc2OC)cc1OC (stereo not drawn)	-	-	-	-
Cc1nc(N/N=C/c2ccc(O)cc2)c2cnn(-c3ccccc3)c2n1	75	-	-	-
O=C(NNC(=O)C1CCN(S(=O)(=O)c2c(Cl)cccc2Cl)CC1)c1ccccc1O	102.9	-	-	-
CC(C)C[C@H]1CNC(=S)N1CC1CCCN1C[C@H](Cc1ccc(O)cc1)N1C[C@H](Cc2ccccc2)N(CC2CCCCCC2)C1=S (stereo partly drawn)	-	-	?	-
CCCCc1ccc(NC(=S)Nc2ccc(Nc3ccc(OC)cc3)cc2)cc1	81	-	-	-
COc1ccc(C(=O)NC2CCN(CC(=O)Nc3cccc(C)c3)CC2)cc1OC	80.1	-	-	-
CCCN1C(=O)/C(=C/c2ccco2)SC1=Nc1ccc(OC)cc1	79	-	-	-
COc1ccc(CCN2CC(C(=O)NCC(=O)Nc3ccc(F)c(F)c3)CC2=O)cc1OC (stereo not drawn)	-	-	-	-
CCOc1ccc2[nH]c(C(=O)N/N=C/c3ccc(OC)cc3)cc2c1	-	-	-	-
CN(C)CCCN(C(=O)c1ccc(Br)s1)c1nc2cc3c(cc2s1)OCCO3	-	-	24	-
NC(=O)c1cc([N+](=O)[O-])ccc1NCc1ccc(C(=O)O)cc1	-	-	-	-
C[C@H](N)C(=O)N1CCC(C(=O)N[C@@H](Cc2ccccc2)C(=O)Nc2ccc(F)cc2)CC1	-	-	-	-
Cc1noc(C)c1S(=O)(=O)Nc1ccc2c(c1)C(=O)N([C@H](C)CO)C[C@H](C)[C@@H](CN(C)S(=O)(=O)c1ccccc1)O2	-	-	-	-
Cc1ccc(N2N=C(c3ccc(F)cc3)CC2c2ccco2)cc1 (stereo not drawn)	79	-	-	-
COc1cc(OC)cc(C(=O)NC2CCN(CCCOc3ccccc3)CC2)c1	-	-	-	-
COC(=O)c1c(C(=O)OC)c(-c2cccc(F)c2)n2c1CS(=O)(=O)C2	-	-	-	-
CCOC(=O)c1ccc(-c2c(-c3ccccc3OC)oc3ccccc23)cc1F	-	-	-	-
COc1cc(/C=N/NC(=O)c2cc3ccccc3cc2O)ccc1OCCN1CCCCC1	77	-	79	-
COc1ccc(-c2csc(Nc3ccccc3)n2)cc1	73.4	-	-	-
Cc1nc2ccc(NC(=O)CSc3ccccc3)cc2s1	-	-	-	-
N#CCC(=O)Nc1ccc(C(=O)NNC(=O)CCN2CCN(c3ccccc3)CC2)cc1	-	-	-	-
CCOC(=O)N1CCN(C(=S)NC(=O)c2ccc(Br)cc2)CC1	-	-	-	-
CC1(C)c2ccccc2N2CC(=O)N(CC(N)=O)C21C (stereo not drawn)	-	-	39.9	-
O=C(COC(=O)c1cc(Br)ccc1O)NNC(=O)c1cccs1	-	-	29	-
Cc1nn(-c2ccccc2)c2[nH]c(=O)c(CNCc3ccc4c(c3)OCO4)cc12	-	-	-	-
SMILES	SR-BI DiI inh	SR-BI DiI-HDL act	dFosB activator	CDK5 p35 inh
Cc1noc(C)c1COc1ccc(C(=O)NNC(=O)c2ccccc2O)cc1	95	-	-	-
CCOC(=O)C1CCCN(C(=O)c2cccc(S(=O)(=O)N(Cc3ccccc3)c3ccccc3OC)c2)C1 (stereo not drawn)	-	-	-	-
CCN1/C(=C2\OC(=S)N(C)C2=O)Sc2ccccc21	-	-	-	-
Cc1onc(-c2ccccc2)c1C(=O)NC(=S)NNC(=O)c1ccc(O)cc1O	85	-	-	.
CC(=O)c1ccc(Nc2nc(N3CCOCC3)nc(N3CCOCC3)n2)cc1	-	-	-	-
NC(=S)N/N=C1\CCSc2ccc(Cl)cc21	81	-	-	-
CCOC(=O)c1c(C)[nH]c(C(=O)OCc2csc(CC(=O)Nc3ccccc3C)n2)c1C	81.0	-	-	-
Fc1ccc(CCN2CCN=C2Nc2ccccc2)cc1	-	68	-	-
